{"source": "ChEMBL document CHEMBL3085764", "about": "“Azole-carbodithioate hybrids as vaginal anti-Candida contraceptive agents: design, synthesis and docking studies” (Eur J Med Chem, 2013)", "key": {"[1]": {"test_system": "Sporothrix schenckii", "assay": "Antifungal activity against Sporothrix schenckii after 48 hrs by broth microdilution technique", "format": "functional, organism-based", "summary_of_the_method": "(§1)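 MIC by broth microdilution following NCCLS guidelines, in RPMI 1640 buffered with MOPS. Starting inoculum 1-5 × 10^3 CFU/mL. Plates incubated at 35 °C. MIC and IC50 read spectrophotometrically at 492 nm after 48 h.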"}, "[2]": {"assay": "Growth inhibition of Lactobacillus acidophilus after 72 hrs by colony counting method", "summary_of_the_method": "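Rogosa SL agar plates (7.5%, 0.132% acetic acid), with or without compound, inoculated with L. acidophilus (~70 […]/10 cm²). Incubated 72 h at 37 °C in 5% CO2/95% air. Colony number and size recorded. Value = average colony size (% of control) × colony number / 100.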"}, "[3]": {"test_system": "Trichomonas vaginalis", "assay": "Trichomonacidal activity against Trichomonas vaginalis after 48 hrs by trypan blue exclusion assay", "format": "functional", "conditions": "read-out: MEC", "summary_of_the_method": "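T. vaginalis in log phase, grown in TYM with 10% FCS, vitamin mixture and penicillin/streptomycin at 37 °C. DMSO stocks ([…]) serially diluted in TYM down to 0.1 µg/mL; DMSO/TYM vehicle controls. 5 × 10^4 trophozoites added and incubated anaerobically at 37 °C. Viability checked by trypan blue from 3 to 48 h. MIC = lowest concentration killing all cells by 48 h. Three repeats.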"}, "[4]": {"assay": "Spermicidal activity in human semen assessed as sperm immobilization at 0.1 % w/v up to 30 seconds by phase contrast microscopy", "format": "functional"}, "[5]": {"assay": "Spermicidal activity in human semen assessed as sperm immobilization at 1.0 % w/v up to 30 seconds by phase contrast microscopy", "format": "functional"}, "[6]": {"test_system": "Candida albicans", "assay": "Antifungal activity against Candida albicans clinical isolate after 48 hrs by broth microdilution technique", "format": "functional, organism-based", "summary_of_the_method": "as §1"}, "[7]": {"test_system": "Candida albicans", "assay": "Antifungal activity against Candida albicans ATCC 10231 after 48 hrs by broth microdilution technique", "format": "functional, organism-based", "conditions": "ATCC 10231, 48 h", "summary_of_the_method": "as §1"}, "[8]": {"test_system": "Candida albicans", "assay": "Antifungal activity against Candida albicans clinical isolate CDRI after 48 hrs by broth microdilution technique", "format": "functional, organism-based", "summary_of_the_method": "as §1"}, "[9]": {"test_system": "Candida albicans", "assay": "Antifungal activity against Candida albicans MTCC 183 after 48 hrs by broth microdilution technique", "format": "functional, organism-based", "conditions": "MTCC 183, 48 h", "summary_of_the_method": "as §1"}, "[10]": {"test_system": "Candida parapsilosis", "assay": "Antifungal activity against Candida parapsilosis ATCC 22019 after 48 hrs by broth microdilution technique", "format": "functional, organism-based", "conditions": "Lodderomyces parapsilosis, ATCC 22019, 48 h", "summary_of_the_method": "as §1"}, "[11]": {"test_system": "Candida albicans", "assay": "Antifungal activity against Candida albicans after 48 hrs by broth microdilution technique", "format": "functional, organism-based", "summary_of_the_method": "as §1"}, "[12]": {"test_system": "Klebsiella pneumoniae", "assay": "Antibacterial activity against Klebsiella pneumoniae after 48 hrs by broth microdilution technique", "format": "functional", "summary_of_the_method": "(§2)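 Broth microdilution following NCCLS guidelines in Mueller Hinton broth. Inoculum held at 1-5 × 10^3 cfu/mL. Plates incubated at 35 °C in a moist, dark chamber for 48 h. MIC and IC50 read spectrophotometrically at 492 nm.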"}, "[13]": {"test_system": "Staphylococcus aureus", "assay": "Antibacterial activity against Staphylococcus aureus ATCC 25923 after 48 hrs by broth microdilution technique", "format": "functional", "conditions": "ATCC 25923, 48 h", "summary_of_the_method": "as §2"}, "[14]": {"test_system": "Pseudomonas aeruginosa", "assay": "Antibacterial activity against Pseudomonas aeruginosa ATCC BAA-427 after 48 hrs by broth microdilution technique", "format": "functional", "conditions": "ATCC BAA-427, 48 h", "summary_of_the_method": "as §2"}, "[15]": {"test_system": "Escherichia coli", "assay": "Antibacterial activity against Escherichia coli ATCC 9637 after 48 hrs by broth microdilution technique", "format": "functional", "conditions": "ATCC 9637, 48 h", "summary_of_the_method": "as §2"}, "[16]": {"test_system": "Cryptococcus neoformans", "assay": "Antifungal activity against Cryptococcus neoformans after 48 hrs by broth microdilution technique", "format": "functional, organism-based", "summary_of_the_method": "as §1"}, "[17]": {"test_system": "Trichophyton mentagrophytes", "assay": "Antifungal activity against Trichophyton mentagrophytes after 48 hrs by broth microdilution technique", "format": "functional, organism-based", "summary_of_the_method": "as §1"}, "[18]": {"test_system": "HeLa", "assay": "Cytotoxicity against human HeLa cells after 5 hrs by LDH assay"}, "[19]": {"test_system": "Aspergillus fumigatus", "assay": "Antifungal activity against Aspergillus fumigatus after 48 hrs by broth microdilution technique", "format": "functional, organism-based", "summary_of_the_method": "as §1"}}, "data": [{"smiles": "CCCCSC(=S)n1ccnc1", "values": [{"measurement": "IC50", "setting": "[1]", "result": "> 50", "unit": "µg/mL"}, {"measurement": "IC50", "setting": "[2]", "result": 45.64, "unit": "µg/mL"}, {"measurement": "minimal effective concentration", "setting": "[3]", "result": "> 200", "unit": "µg/mL"}, {"measurement": "Activity", "setting": "[4]", "result": 80, "unit": "%"}, {"measurement": "Activity", "setting": "[5]", "result": 100, "unit": "%"}, {"measurement": "IC50", "setting": "[6]", "result": 1.53, "unit": "µg/mL"}, {"measurement": "IC50", "setting": "[7]", "result": 3.5, "unit": "µg/mL"}, {"measurement": "IC50", "setting": "[8]", "result": 6.17, "unit": "µg/mL"}, {"measurement": "IC50", "setting": "[9]", "result": 5.41, "unit": "µg/mL"}, {"measurement": "IC50", "setting": "[10]", "result": 1.94, "unit": "µg/mL"}, {"measurement": "IC50", "setting": "[11]", "result": 1.29, "unit": "µg/mL"}, {"measurement": "MIC", "setting": "[12]", "result": "≥ 50", "unit": "µg/mL"}, {"measurement": "MIC", "setting": "[13]", "result": "≥ 50", "unit": "µg/mL"}, {"measurement": "MIC", "setting": "[14]", "result": "≥ 50", "unit": "µg/mL"}, {"measurement": "MIC", "setting": "[15]", "result": "≥ 50", "unit": "µg/mL"}, {"measurement": "IC50", "setting": "[16]", "result": 3.79, "unit": "µg/mL"}, {"measurement": "IC50", "setting": "[17]", "result": "> 50", "unit": "µg/mL"}, {"measurement": "IC50", "setting": "[18]", "result": 48.7, "unit": "µg/mL"}]}, {"smiles": "CCCCSC(=S)n1ccnc1C", "values": [{"measurement": "IC50", "setting": "[1]", "result": 5.71, "unit": "µg/mL"}, {"measurement": "IC50", "setting": "[2]", "result": 220, "unit": "µg/mL"}, {"measurement": "minimal effective concentration", "setting": "[3]", "result": "> 200", "unit": "µg/mL"}, {"measurement": "Activity", "setting": "[4]", "result": 0, "unit": "%"}, {"measurement": "Activity", "setting": "[5]", "result": 100, "unit": "%"}, {"measurement": "IC50", "setting": "[6]", "result": 2.12, "unit": "µg/mL"}, {"measurement": "IC50", "setting": "[7]", "result": 5.09, "unit": "µg/mL"}, {"measurement": "IC50", "setting": "[8]", "result": 7.64, "unit": "µg/mL"}, {"measurement": "IC50", "setting": "[9]", "result": 4.69, "unit": "µg/mL"}, {"measurement": "IC50", "setting": "[10]", "result": "> 50", "unit": "µg/mL"}, {"measurement": "IC50", "setting": "[11]", "result": 1.34, "unit": "µg/mL"}, {"measurement": "MIC", "setting": "[12]", "result": "≥ 50", "unit": "µg/mL"}, {"measurement": "MIC", "setting": "[13]", "result": "≥ 50", "unit": "µg/mL"}, {"measurement": "MIC", "setting": "[14]", "result": "≥ 50", "unit": "µg/mL"}, {"measurement": "MIC", "setting": "[15]", "result": "≥ 50", "unit": "µg/mL"}, {"measurement": "IC50", "setting": "[16]", "result": 5.57, "unit": "µg/mL"}, {"measurement": "IC50", "setting": "[19]", "result": 23.8, "unit": "µg/mL"}, {"measurement": "IC50", "setting": "[17]", "result": 2.02, "unit": "µg/mL"}, {"measurement": "IC50", "setting": "[18]", "result": 85.5, "unit": "µg/mL"}]}, {"smiles": "CSC(=S)n1cncn1", "values": [{"measurement": "IC50", "setting": "[1]", "result": 4.34, "unit": "µg/mL"}, {"measurement": "IC50", "setting": "[2]", "result": 39.54, "unit": "µg/mL"}, {"measurement": "minimal effective concentration", "setting": "[3]", "result": "> 200", "unit": "µg/mL"}, {"measurement": "Activity", "setting": "[4]", "result": 0, "unit": "%"}, {"measurement": "Activity", "setting": "[5]", "result": 100, "unit": "%"}, {"measurement": "IC50", "setting": "[6]", "result": "> 50", "unit": "µg/mL"}, {"measurement": "IC50", "setting": "[7]", "result": 38, "unit": "µg/mL"}, {"measurement": "IC50", "setting": "[8]", "result": "> 50", "unit": "µg/mL"}, {"measurement": "IC50", "setting": "[9]", "result": 31.2, "unit": "µg/mL"}, {"measurement": "IC50", "setting": "[10]", "result": "> 50", "unit": "µg/mL"}, {"measurement": "IC50", "setting": "[11]", "result": 1.43, "unit": "µg/mL"}, {"measurement": "MIC", "setting": "[12]", "result": "≥ 50", "unit": "µg/mL"}, {"measurement": "MIC", "setting": "[13]", "result": "≥ 50", "unit": "µg/mL"}, {"measurement": "MIC", "setting": "[14]", "result": "≥ 50", "unit": "µg/mL"}, {"measurement": "MIC", "setting": "[15]", "result": "≥ 50", "unit": "µg/mL"}, {"measurement": "IC50", "setting": "[16]", "result": "> 50", "unit": "µg/mL"}, {"measurement": "IC50", "setting": "[19]", "result": "> 50", "unit": "µg/mL"}, {"measurement": "IC50", "setting": "[17]", "result": "> 50", "unit": "µg/mL"}, {"measurement": "IC50", "setting": "[18]", "result": 53.7, "unit": "µg/mL"}]}, {"smiles": "CCCCCCCCCc1ccc(OCCOCCOCCOCCOCCOCCOCCOCCOCCO)cc1", "note": "[NONOXYNOL 9]", "values": [{"measurement": "IC50", "setting": "[2]", "result": 21, "unit": "µg/mL"}, {"measurement": "minimal effective concentration", "setting": "[3]", "result": 37.4, "unit": "µg/mL"}, {"measurement": "Activity", "setting": "[4]", "result": 100, "unit": "%"}, {"measurement": "Activity", "setting": "[5]", "result": 100, "unit": "%"}, {"measurement": "IC50", "setting": "[18]", "result": 37, "unit": "µg/mL"}]}]}
